# Experimental data of several laboratories.
# Each line is one published result; the experiments were not run side by side.
# Target: Homeodomain-interacting protein kinase 2 (HIPK2, Homo sapiens, UniProt Q9H2X6)
# Observed: enzyme activity
# Mode: inhibitor
SMILES,method,tested at,remaining activity
CC(C)(C)c1nc(-c2cccc(NS(=O)(=O)c3c(F)cccc3F)c2F)c(-c2ccnc(N)n2)s1,radiometric,1 µM,80%
Cc1sc(C(=O)NC2COC2)cc1-n1cc(NC(=O)Nc2c(F)cccc2Cl)cn1,,10 µM,103%
O=C(O)c1ccc2c(c1)nc(NCCc1ccccc1)c1ccncc12,radiometric,1 µM,4%
COc1cc(Nc2cnc(C#N)c(O[C@H](C)CN(C)C)n2)ncc1-c1cnn(C)c1,radiometric,1 µM,89%
FC(F)c1nc2ccccc2n1-c1nc(N2CCOCC2)nc(N2CCOCC2)n1,,10 µM,63%
O=C(O)c1ccc2c(c1)nc(Nc1ccc(Cl)cc1)c1ccncc12,radiometric,1 µM,-1%
CCN(CC)c1ccc(C2=NNC(=O)CC2C)cc1[N+](=O)[O-] (stereo not drawn),,10 µM,106%
CC(C)(O)[C@H]1CC[C@H](Nc2ccc3ncc(-c4cccc(C(F)(F)F)c4)n3n2)CC1,,1 µM,70.3%
O=C(O)c1ccc2c(c1)nc(NCCc1ccccc1)c1ncncc12,radiometric,1 µM,7%
Nc1nc(NC2CCCCC2)sc1C(=O)c1ccccc1,,10 µM,64%
O=C(O)c1ccc2c(c1)nc(Nc1ccc(F)c(Cl)c1)c1ccncc12,radiometric,1 µM,1%
COc1cc(Cl)c(C(=O)N[C@@H](CN[C@H]2CC[C@@H](N)CC2)Cc2ccc(C#N)cc2)cc1-c1ccc(CN[C@H](C)c2ccc(C)cc2)o1,,1 µM,105%
